The M2OR odorant receptor database

Assays:
Settings in all cases: stereoisomer not certain
UniProt Q8VG27 = molecular target: T1, UniProt Q8VG27
T1 sequence (whole entry): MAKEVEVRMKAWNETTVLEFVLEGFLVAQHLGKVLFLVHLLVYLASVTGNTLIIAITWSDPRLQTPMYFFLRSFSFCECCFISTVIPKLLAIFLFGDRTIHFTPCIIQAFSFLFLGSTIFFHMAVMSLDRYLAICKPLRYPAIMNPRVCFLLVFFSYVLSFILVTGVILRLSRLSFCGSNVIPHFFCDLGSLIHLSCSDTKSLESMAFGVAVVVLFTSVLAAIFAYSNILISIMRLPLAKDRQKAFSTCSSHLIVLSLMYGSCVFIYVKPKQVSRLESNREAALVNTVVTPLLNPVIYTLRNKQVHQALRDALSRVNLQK
Outline: (§1)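 Transient luciferase assays in mammalian cell lines were common, though methods varied by source. The values come from published papers and their supplementary material, with extra details from the original authors when needed. Responsive refers to a measured signal the original authors judged statistically different from baseline, and non-responsive (inactive) to the remainder.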

UniProt Q8VG53 = molecular target: T2, UniProt Q8VG53
T2 sequence (whole entry): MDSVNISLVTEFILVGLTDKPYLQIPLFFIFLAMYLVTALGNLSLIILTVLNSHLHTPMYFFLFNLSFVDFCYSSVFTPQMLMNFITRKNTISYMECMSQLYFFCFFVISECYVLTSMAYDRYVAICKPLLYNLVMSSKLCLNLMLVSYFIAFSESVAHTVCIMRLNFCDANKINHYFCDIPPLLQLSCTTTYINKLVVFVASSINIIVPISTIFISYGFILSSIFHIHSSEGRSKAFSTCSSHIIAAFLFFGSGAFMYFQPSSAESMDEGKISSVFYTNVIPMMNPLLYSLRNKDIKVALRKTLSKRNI
Outline: as §1

UniProt Q8VG64 = molecular target: T3, UniProt Q8VG64
T3 sequence (whole entry): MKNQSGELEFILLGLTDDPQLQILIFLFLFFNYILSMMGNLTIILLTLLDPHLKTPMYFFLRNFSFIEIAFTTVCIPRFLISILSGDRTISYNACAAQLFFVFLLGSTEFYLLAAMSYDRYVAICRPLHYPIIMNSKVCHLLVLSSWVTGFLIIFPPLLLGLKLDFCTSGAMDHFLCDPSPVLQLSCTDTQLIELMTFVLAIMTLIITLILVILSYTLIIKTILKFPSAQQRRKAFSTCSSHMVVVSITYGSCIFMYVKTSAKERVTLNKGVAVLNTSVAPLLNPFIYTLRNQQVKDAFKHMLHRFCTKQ
Outline: as §1

UniProt Q8VGB9 = molecular target: T4, UniProt Q8VGB9
T4 sequence (whole entry): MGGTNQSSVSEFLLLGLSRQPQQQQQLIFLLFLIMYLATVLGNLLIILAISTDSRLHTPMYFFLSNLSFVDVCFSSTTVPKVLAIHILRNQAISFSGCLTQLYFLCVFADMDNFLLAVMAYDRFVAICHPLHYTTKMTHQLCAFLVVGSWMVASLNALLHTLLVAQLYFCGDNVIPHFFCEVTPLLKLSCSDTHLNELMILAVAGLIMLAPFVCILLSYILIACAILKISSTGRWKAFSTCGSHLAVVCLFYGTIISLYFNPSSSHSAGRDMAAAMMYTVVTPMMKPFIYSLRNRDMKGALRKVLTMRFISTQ
Outline: as §1

UniProt Q8VGC6 = molecular target: T5, UniProt Q8VGC6
T5 sequence (whole entry): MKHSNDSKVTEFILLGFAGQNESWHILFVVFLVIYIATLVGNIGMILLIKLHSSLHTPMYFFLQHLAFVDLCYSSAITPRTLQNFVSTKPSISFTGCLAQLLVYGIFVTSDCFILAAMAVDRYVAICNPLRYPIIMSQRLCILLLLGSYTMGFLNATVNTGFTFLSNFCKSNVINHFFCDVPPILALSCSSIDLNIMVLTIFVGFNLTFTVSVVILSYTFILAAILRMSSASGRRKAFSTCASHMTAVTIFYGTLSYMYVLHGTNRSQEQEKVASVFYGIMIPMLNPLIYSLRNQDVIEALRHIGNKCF
Outline: as §1

UniProt Q8VGJ3 = molecular target: T6, UniProt Q8VGJ3
T6 sequence (whole entry): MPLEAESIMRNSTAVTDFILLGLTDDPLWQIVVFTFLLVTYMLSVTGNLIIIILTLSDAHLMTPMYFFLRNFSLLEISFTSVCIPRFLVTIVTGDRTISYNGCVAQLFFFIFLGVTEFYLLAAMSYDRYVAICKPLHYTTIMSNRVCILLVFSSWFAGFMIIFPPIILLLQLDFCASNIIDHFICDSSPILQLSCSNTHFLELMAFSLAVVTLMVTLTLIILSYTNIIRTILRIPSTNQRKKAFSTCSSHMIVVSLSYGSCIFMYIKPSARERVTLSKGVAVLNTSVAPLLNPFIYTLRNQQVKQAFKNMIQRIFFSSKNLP
Outline: as §1

UniProt Q8VGL0 = molecular target: T7, UniProt Q8VGL0
T7 sequence (whole entry): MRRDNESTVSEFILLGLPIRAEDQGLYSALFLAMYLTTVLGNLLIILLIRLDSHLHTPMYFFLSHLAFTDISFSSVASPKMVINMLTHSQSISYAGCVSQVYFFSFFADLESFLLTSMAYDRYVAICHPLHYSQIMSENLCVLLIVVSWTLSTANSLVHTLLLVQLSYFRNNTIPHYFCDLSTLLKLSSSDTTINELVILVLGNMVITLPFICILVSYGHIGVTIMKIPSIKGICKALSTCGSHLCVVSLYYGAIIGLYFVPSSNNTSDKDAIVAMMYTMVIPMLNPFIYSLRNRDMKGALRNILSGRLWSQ
Outline: as §1

UniProt Q8VG49 = molecular target: T8, UniProt Q8VG49
T8 sequence (whole entry): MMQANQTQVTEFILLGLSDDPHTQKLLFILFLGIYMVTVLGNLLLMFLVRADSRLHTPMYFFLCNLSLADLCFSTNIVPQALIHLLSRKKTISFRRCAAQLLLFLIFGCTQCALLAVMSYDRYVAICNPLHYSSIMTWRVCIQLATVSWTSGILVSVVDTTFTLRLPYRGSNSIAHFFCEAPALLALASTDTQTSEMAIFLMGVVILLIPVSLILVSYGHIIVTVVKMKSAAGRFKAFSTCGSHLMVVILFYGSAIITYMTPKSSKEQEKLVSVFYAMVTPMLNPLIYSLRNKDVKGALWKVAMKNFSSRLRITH
Outline: as §1

UniProt Q8VG77 = molecular target: T9, UniProt Q8VG77
T9 sequence (whole entry): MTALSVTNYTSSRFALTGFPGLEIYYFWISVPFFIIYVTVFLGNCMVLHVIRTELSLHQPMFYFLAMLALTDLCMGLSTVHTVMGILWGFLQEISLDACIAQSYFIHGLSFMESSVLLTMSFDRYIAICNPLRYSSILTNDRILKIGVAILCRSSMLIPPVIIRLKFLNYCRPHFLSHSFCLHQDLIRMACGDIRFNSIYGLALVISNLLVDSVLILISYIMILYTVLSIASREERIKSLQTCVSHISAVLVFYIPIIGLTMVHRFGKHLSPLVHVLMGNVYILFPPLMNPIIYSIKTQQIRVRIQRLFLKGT
Outline: as §1

UniProt Q8VG96 = molecular target: T10, UniProt Q8VG96
T10 sequence (whole entry): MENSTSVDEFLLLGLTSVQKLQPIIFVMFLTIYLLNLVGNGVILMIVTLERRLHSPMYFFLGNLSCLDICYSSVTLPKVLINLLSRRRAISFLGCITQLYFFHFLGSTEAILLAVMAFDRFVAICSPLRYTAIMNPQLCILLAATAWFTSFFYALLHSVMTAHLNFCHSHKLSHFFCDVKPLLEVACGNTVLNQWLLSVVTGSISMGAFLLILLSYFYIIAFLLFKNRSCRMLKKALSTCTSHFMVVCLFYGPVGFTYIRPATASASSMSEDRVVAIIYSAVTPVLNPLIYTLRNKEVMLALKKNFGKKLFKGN
Outline: as §1

UniProt Q8VGD7 = molecular target: T11, UniProt Q8VGD7
T11 sequence (whole entry): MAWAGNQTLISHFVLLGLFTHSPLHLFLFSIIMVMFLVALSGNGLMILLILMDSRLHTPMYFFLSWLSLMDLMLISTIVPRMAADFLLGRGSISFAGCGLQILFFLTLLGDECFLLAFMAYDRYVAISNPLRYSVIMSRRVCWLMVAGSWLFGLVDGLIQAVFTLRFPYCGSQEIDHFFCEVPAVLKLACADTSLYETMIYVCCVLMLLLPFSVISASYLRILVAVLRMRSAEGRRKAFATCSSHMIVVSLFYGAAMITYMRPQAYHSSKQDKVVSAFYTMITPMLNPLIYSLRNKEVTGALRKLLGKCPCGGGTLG
Outline: as §1

UniProt Q8VGH1 = molecular target: T12, UniProt Q8VGH1
T12 sequence (whole entry): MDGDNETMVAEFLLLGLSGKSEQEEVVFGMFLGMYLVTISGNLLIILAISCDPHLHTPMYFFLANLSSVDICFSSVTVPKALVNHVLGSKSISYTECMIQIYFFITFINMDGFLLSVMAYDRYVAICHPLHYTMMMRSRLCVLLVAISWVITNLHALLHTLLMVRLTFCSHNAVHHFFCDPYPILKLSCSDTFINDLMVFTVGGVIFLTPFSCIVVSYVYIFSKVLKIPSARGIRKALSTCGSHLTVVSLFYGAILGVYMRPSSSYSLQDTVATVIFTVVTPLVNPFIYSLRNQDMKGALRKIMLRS
Outline: as §1

UniProt Q8VGJ1 = molecular target: T13, UniProt Q8VGJ1
T13 sequence (whole entry): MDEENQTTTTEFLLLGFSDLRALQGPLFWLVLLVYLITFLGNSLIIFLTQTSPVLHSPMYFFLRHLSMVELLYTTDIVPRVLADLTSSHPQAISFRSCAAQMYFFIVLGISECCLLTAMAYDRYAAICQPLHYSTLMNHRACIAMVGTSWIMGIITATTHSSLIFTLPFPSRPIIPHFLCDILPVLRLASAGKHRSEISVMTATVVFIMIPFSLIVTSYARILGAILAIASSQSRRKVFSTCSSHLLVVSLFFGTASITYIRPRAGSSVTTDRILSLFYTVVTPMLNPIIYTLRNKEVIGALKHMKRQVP
Outline: as §1

UniProt Q8VGJ5 = molecular target: T14, UniProt Q8VGJ5
T14 sequence (whole entry): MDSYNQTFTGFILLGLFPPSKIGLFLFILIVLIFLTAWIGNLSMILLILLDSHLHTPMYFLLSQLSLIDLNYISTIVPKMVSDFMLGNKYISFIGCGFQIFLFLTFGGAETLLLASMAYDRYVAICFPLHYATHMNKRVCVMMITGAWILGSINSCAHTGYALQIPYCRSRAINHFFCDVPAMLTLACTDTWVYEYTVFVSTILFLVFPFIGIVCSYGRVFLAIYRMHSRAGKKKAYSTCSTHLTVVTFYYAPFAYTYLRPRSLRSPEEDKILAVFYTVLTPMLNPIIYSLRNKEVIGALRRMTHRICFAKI
Outline: as §1

UniProt Q8VGL7 = molecular target: T15, UniProt Q8VGL7
T15 sequence (whole entry): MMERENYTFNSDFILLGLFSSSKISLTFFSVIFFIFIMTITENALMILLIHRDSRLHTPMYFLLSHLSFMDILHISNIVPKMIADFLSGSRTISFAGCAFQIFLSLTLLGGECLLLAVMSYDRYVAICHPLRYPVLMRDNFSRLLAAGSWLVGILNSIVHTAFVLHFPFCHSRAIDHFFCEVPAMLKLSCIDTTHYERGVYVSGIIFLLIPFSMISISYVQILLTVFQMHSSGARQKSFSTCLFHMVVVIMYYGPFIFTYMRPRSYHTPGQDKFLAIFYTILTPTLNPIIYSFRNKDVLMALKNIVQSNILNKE
Outline: as §1
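Also: active if original authors judged signal statistically different from baseline.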

SMILES	odorant receptor agonist call (UniProt Q8VG27)	odorant receptor agonist call (UniProt Q8VG53)	odorant receptor agonist call (UniProt Q8VG64)	odorant receptor agonist call (UniProt Q8VGB9)	odorant receptor agonist call (UniProt Q8VGC6)	odorant receptor agonist call (UniProt Q8VGJ3)	odorant receptor agonist call (UniProt Q8VGL0)	odorant receptor agonist call (UniProt Q8VG49)	odorant receptor agonist call (UniProt Q8VG77)	odorant receptor agonist call (UniProt Q8VG96)	odorant receptor agonist call (UniProt Q8VGD7)	odorant receptor agonist call (UniProt Q8VGH1)	odorant receptor agonist call (UniProt Q8VGJ1)	odorant receptor agonist call (UniProt Q8VGJ5)	odorant receptor agonist call (UniProt Q8VGL7)
CCCCCCC(=O)OCCCC	inactive	inactive	inactive	inactive	inactive	inactive	inactive	–	–	–	–	–	–	–	–
CC(=O)OCc1ccc2c(c1)OCO2	inactive	inactive	inactive	inactive	active	inactive	inactive	–	–	–	–	–	–	–	–
CCCCCCCCOC=O	inactive	inactive	inactive	inactive	inactive	inactive	inactive	–	–	–	–	–	–	–	–
COc1nccnc1C(C)C	inactive	inactive	inactive	inactive	inactive	inactive	inactive	–	–	–	–	–	–	–	–
CC(=O)C1(C)CC2=C(CCCC2(C)C)CC1C (stereo unspecified)	inactive	inactive	inactive	inactive	inactive	inactive	inactive	–	–	–	–	–	–	–	–
CC1(C)CC(=O)CC(=O)C1	inactive	inactive	inactive	inactive	inactive	inactive	inactive	–	–	–	–	–	–	–	–
CC(=O)OCC=C(C)C	inactive	inactive	inactive	inactive	active	inactive	inactive	inactive	inactive	inactive	inactive	inactive	inactive	active	inactive
O=C(O)C1CCC1	inactive	inactive	inactive	inactive	inactive	inactive	inactive	–	–	–	–	–	–	–	–
CCCCCC(C)O (stereo unspecified)	inactive	inactive	inactive	inactive	inactive	inactive	inactive	–	–	–	–	–	–	–	–
Cc1ccc(C(C)C)cc1	inactive	inactive	inactive	inactive	inactive	inactive	inactive	–	–	–	–	–	–	–	–
Cc1ccc(C(C)C)c(O)c1	inactive	inactive	inactive	inactive	inactive	inactive	inactive	–	–	–	–	–	–	–	–
CCc1nccnc1CC	inactive	inactive	inactive	inactive	inactive	inactive	inactive	–	–	–	–	–	–	–	–
CSSSC	inactive	inactive	inactive	inactive	inactive	inactive	inactive	–	–	–	–	–	–	–	–
CC(C)=CCCC(C)CCO (stereo unspecified)	inactive	inactive	inactive	inactive	active	inactive	active	inactive	inactive	inactive	inactive	inactive	inactive	inactive	inactive
CCC(C)O (stereo unspecified)	inactive	inactive	inactive	inactive	inactive	inactive	inactive	–	–	–	–	–	–	–	–
